For orientation: MIC means the smallest concentration in the dilution series that meets the test's criterion for growth inhibition.

In ChEMBL document CHEMBL1125920, “Synthesis and biological activity of 5-alkyl-1,7,8-trisubstituted-6-fluoroquinoline-3-carboxylic acids” (1991) one finds Ratio, MIC and DNA cleavage data, which are given here for seven compounds.

≈ marks a conversion by molar mass, not a printed value.

Assay [1] in a line: MIC ratio measured as the mean MICs of gram-negative bacteria. In kind it is functional. In outline: (§1)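 Geometric mean of the MICs (µg/mL) over the Gram-negative or the Gram-positive strains of the 10-organism microtitration panel, calculated separately for each class.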
Assay [2] is described as follows: MIC ratio measured as the mean MICs of gram-positive bacteria. In kind it is functional. In outline: as §1
Another assay has as its system Streptococcus pneumoniae. As to the kind of experiment: Antibacterial activity was determined against gram positive organism, Streptococcus pneumoniae (SV-1). In kind it is functional. In outline:
(§2)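 MIC by standard microtitration against a panel of 10 representative Gram-negative and Gram-positive organisms; values reported in µg/mL.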

A further assay has as its system Streptococcus pyogenes. Put plainly: Antibacterial activity was determined against gram positive organism, Streptococcus pyogenes (C203). In kind it is functional. In outline: as §2
Assay [3] relates to Staphylococcus aureus. As to the kind of experiment: Antibacterial activity was determined against gram positive organism, Staphylococcus aureus (UC76). In kind it is functional. The gist of the method:
as §2

For assay [4], the system named is Staphylococcus aureus. As to the kind of experiment: Antibacterial activity was determined against gram positive organism, Staphylococcus aureus (H228). In kind it is functional. The gist of the method:
as §2

The test system of another assay is Enterobacter cloacae. Put plainly: Antibacterial activity against gram negative organism, […] (MA2646). In kind it is functional.
Another assay relates to Pseudomonas aeruginosa. As to the kind of experiment: Antibacterial activity was determined against gram negative organism, Pseudomonas aeruginosa (UI-18). In kind it is functional. The gist of the method:
as §2

The test system of the next assay is Bacteria. As to the kind of experiment: Antibacterial activity was determined against gram negative organism, Providencia rettgeri. (M1771). In kind it is functional. In outline: as §2
Another assay has as its system Escherichia coli. Put plainly: Antibacterial activity was determined against gram negative organism, E. coli(vogel). In kind it is functional. The gist of the method:
as §2

Assay [5] deals with DNA gyrase (Escherichia coli) (UniProt P0AES6+P0AES4).
The subject of another assay is Klebsiella pneumoniae. Put plainly: Antibacterial activity was determined against gram negative organism, K. pneumoniae (MGH-2). In kind it is functional. In outline: as §2
A further assay concerns Enterococcus faecalis. As to the kind of experiment: Antibacterial activity was determined against gram positive organism, Streptococcus faecalis (MGH-2). In kind it is functional. The gist of the method: as §2

For `NC1CCN(c2c(F)cc3c(=O)c(C(=O)O)cn(C4CC4)c3c2Cl)C1` (stereo unspecified) [CLINAFLOXACIN], the Ratio in assay [1] and in [2] was 0.029 each time. The MIC was 0.025 µg/mL (≈ 0.0683 µM) against Streptococcus pneumoniae; 0.05 µg/mL (≈ 0.137 µM) against Streptococcus pyogenes; 0.013 µg/mL (≈ 0.0355 µM) against Staphylococcus aureus [3]; 0.025 µg/mL (≈ 0.0683 µM) in the assay on Staphylococcus aureus [4]; 0.025 µg/mL (≈ 0.0683 µM) against Enterobacter cloacae; 0.05 µg/mL (≈ 0.137 µM) with Pseudomonas aeruginosa. Also, the MIC in the assay with Bacteria was 0.025 µg/mL (≈ 0.0683 µM); with Escherichia coli it was 0.025 µg/mL (≈ 0.0683 µM); against Klebsiella pneumoniae, 0.025 µg/mL (≈ 0.0683 µM); in the assay with Enterococcus faecalis, 0.05 µg/mL (≈ 0.137 µM). The DNA cleavage in assay [5] was 0.5 µg/mL.

As to `Cc1c(F)c(N2CCNCC2)cc2c1c(=O)c(C(=O)O)cn2-c1ccc(F)cc1F`, the Ratio in assay [1] is 0.13; in assay [2] it was 0.076. Moreover, the MIC with Streptococcus pneumoniae was 0.05 µg/mL (≈ 0.12 µM); in the assay on Streptococcus pyogenes it was 0.1 µg/mL (≈ 0.24 µM); in the assay on Staphylococcus aureus [3], 0.025 µg/mL (≈ 0.0599 µM); with Staphylococcus aureus [4], 0.1 µg/mL (≈ 0.24 µM); in the assay with Enterobacter cloacae it was 0.05 µg/mL (≈ 0.12 µM); with Pseudomonas aeruginosa, 0.8 µg/mL (≈ 1.92 µM). In addition, the MIC against Bacteria stood at 0.2 µg/mL (≈ 0.479 µM); against Escherichia coli it was 0.05 µg/mL (≈ 0.12 µM); with Klebsiella pneumoniae, 0.1 µg/mL (≈ 0.24 µM); with Enterococcus faecalis, 0.2 µg/mL (≈ 0.479 µM). Moreover, the DNA cleavage in assay [5] stood at 3 µg/mL.

`CCn1cc(C(=O)O)c(=O)c2c(C)c(F)c(N3CCC(N)C3)c(F)c21` (stereo unspecified): the Ratio turned out to be 0.2 in assay [1] and 0.69 in assay [2]. Moreover, the MIC is 1.6 µg/mL (≈ 4.55 µM) against Streptococcus pneumoniae; 3.1 µg/mL (≈ 8.82 µM) against Streptococcus pyogenes; 0.1 µg/mL (≈ 0.285 µM) against Staphylococcus aureus [3]; 0.4 µg/mL (≈ 1.14 µM) in the assay on Staphylococcus aureus [4]; 0.05 µg/mL (≈ 0.142 µM) against Enterobacter cloacae; 1.6 µg/mL (≈ 4.55 µM) in the assay on Pseudomonas aeruginosa. Further, the MIC in the assay with Bacteria amounted to 0.4 µg/mL (≈ 1.14 µM); against Escherichia coli, 0.05 µg/mL (≈ 0.142 µM); in the assay with Klebsiella pneumoniae, 0.2 µg/mL (≈ 0.569 µM); against Enterococcus faecalis, 0.8 µg/mL (≈ 2.28 µM). In assay [5], this compound came in with a DNA cleavage of 3 µg/mL.

Regarding `Cc1c(F)c(N2CCC(N)C2)c(Cl)c2c1c(=O)c(C(=O)O)cn2C1CC1` (stereo unspecified), the Ratio in assay [1] turned out to be 0.05; in assay [2], 0.029. For the same compound, the MIC with Streptococcus pneumoniae is 0.025 µg/mL (≈ 0.0658 µM); against Streptococcus pyogenes, 0.05 µg/mL (≈ 0.132 µM); against Staphylococcus aureus [3] it was 0.013 µg/mL (≈ 0.0342 µM); in the assay on Staphylococcus aureus [4], 0.025 µg/mL (≈ 0.0658 µM); in the assay on Enterobacter cloacae, 0.05 µg/mL (≈ 0.132 µM); in the assay with Pseudomonas aeruginosa, 0.2 µg/mL (≈ 0.527 µM). For the same compound, the MIC was 0.05 µg/mL (≈ 0.132 µM) against Bacteria, 0.013 µg/mL (≈ 0.0342 µM) in the assay on Escherichia coli, 0.05 µg/mL (≈ 0.132 µM) in the assay with Klebsiella pneumoniae and 0.05 µg/mL (≈ 0.132 µM) against Enterococcus faecalis. For the same compound, the DNA cleavage in assay [5] was 0.3 µg/mL.

`CCn1cc(C(=O)O)c(=O)c2c(C)c(F)c(N3CCC(N)C3)cc21` (stereo unspecified): the results for the Ratio in assay [1] and in assay [2] were 0.69 and 1.38, respectively. For the same compound, the MIC worked out at 1.6 µg/mL (≈ 4.8 µM) against Streptococcus pneumoniae; 3.1 µg/mL (≈ 9.3 µM) against Streptococcus pyogenes; 0.4 µg/mL (≈ 1.2 µM) with Staphylococcus aureus [3]; 1.6 µg/mL (≈ 4.8 µM) against Staphylococcus aureus [4]; 0.2 µg/mL (≈ 0.6 µM) with Enterobacter cloacae; 3.1 µg/mL (≈ 9.3 µM) with Pseudomonas aeruginosa. In addition, the MIC in the assay on Bacteria is 1.6 µg/mL (≈ 4.8 µM); with Escherichia coli, 0.2 µg/mL (≈ 0.6 µM); with Klebsiella pneumoniae, 0.8 µg/mL (≈ 2.4 µM); in the assay on Enterococcus faecalis, 1.6 µg/mL (≈ 4.8 µM). Also, the DNA cleavage in assay [5] is 6.3 µg/mL.

Regarding `CCn1cc(C(=O)O)c(=O)c2c(C)c(F)c(N3CCNCC3)c(F)c21`, the Ratio in assay [1] stood at 0.2; in assay [2], 2.08. Besides, the MIC against Streptococcus pneumoniae was 6.3 µg/mL (≈ 17.9 µM); in the assay with Streptococcus pyogenes, 12.5 µg/mL (≈ 35.6 µM); with Staphylococcus aureus [3] it was 0.2 µg/mL (≈ 0.569 µM); against Staphylococcus aureus [4] it was 0.8 µg/mL (≈ 2.28 µM); in the assay on Enterobacter cloacae, 0.05 µg/mL (≈ 0.142 µM); in the assay on Pseudomonas aeruginosa, 1.6 µg/mL (≈ 4.55 µM). For the same compound, the minimum inhibitory concentration (MIC) in the assay on Bacteria worked out at 0.4 µg/mL (≈ 1.14 µM); in the assay on Escherichia coli, 0.05 µg/mL (≈ 0.142 µM); against Klebsiella pneumoniae, 0.2 µg/mL (≈ 0.569 µM); with Enterococcus faecalis it was 3.1 µg/mL (≈ 8.82 µM). In assay [5], this compound returned a DNA cleavage of 7.5 µg/mL.

`Cc1c(F)c(N2CCNC(C)C2)cc2c1c(=O)c(C(=O)O)cn2-c1ccc(F)cc1F` (stereo unspecified): the Ratio came to 0.4 in assay [1] and 0.087 in [2]. Also, the MIC with Streptococcus pneumoniae came to 0.05 µg/mL (≈ 0.116 µM); in the assay on Streptococcus pyogenes, 0.1 µg/mL (≈ 0.232 µM); with Staphylococcus aureus [3], 0.025 µg/mL (≈ 0.0579 µM); with Staphylococcus aureus [4] it was 0.1 µg/mL (≈ 0.232 µM); in the assay on Enterobacter cloacae, 0.2 µg/mL (≈ 0.464 µM); against Pseudomonas aeruginosa it was 1.6 µg/mL (≈ 3.71 µM). The MIC against Bacteria is 0.8 µg/mL (≈ 1.85 µM); against Escherichia coli, 0.1 µg/mL (≈ 0.232 µM); against Klebsiella pneumoniae it was 0.4 µg/mL (≈ 0.927 µM); against Enterococcus faecalis it was 0.4 µg/mL (≈ 0.927 µM). In [5], this compound gave a DNA cleavage of 1.75 µg/mL.
